In data set [1] the target is T1, Cytochrome P450 2C19 (Homo sapiens, UniProt P33261). Put plainly: (§1) Extent of complex formation with 20 uM compound. In kind it is ADME, Oryctolagus cuniculus. To be noted: rabbit.
For data set [2], the target named is T1, Cytochrome P450 2C19. The experiment in a line: (§2) Extent of complex formation with 30 uM compound. The format is ADME, Oryctolagus cuniculus. To be noted: rabbit.
Data set [3] addresses T1, Cytochrome P450 2C19. Put plainly: Initial rate of complex formation with 20 uM compound. The format is ADME, Oryctolagus cuniculus. Particulars: rabbit.
For data set [4], the target named is T1, Cytochrome P450 2C19. The experiment in a line: Percent inhibition of formation of metabolic intermediate complex between Cytochrome P450 and compound 1a (30 uM) initially, following incubation at compound concentration of 0 uM. To be noted: rabbit, probe compound 1a (30 uM). In kind it is ADME, Oryctolagus cuniculus. In outline:
(§3)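 Inverse cross-inhibition in NADPH-supplemented rabbit liver microsomes at 37 °C. Preincubation with racemic hydroxylamine at 0–30 μM, monitoring 457-nm complex formation. The amine was then added at 30 μM, or racemic hydroxylamine at 30 μM. Initial rate and plateau extent were taken from ΔA457–500 nm tracings. Percent inhibition is relative to incubation in fresh microsomes.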

For data set [5], the target named is T1, Cytochrome P450 2C19. Put plainly: (§4) Extent of complex formation with 5 uM compound. In kind it is ADME, Oryctolagus cuniculus. Particulars: rabbit.
In data set [6] the target is T1, Cytochrome P450 2C19. Put plainly: Initial rate of complex formation without compound. Particulars: rabbit. In kind it is ADME, Oryctolagus cuniculus. In outline:
as §3

Data set [7] addresses T1, Cytochrome P450 2C19. The experiment in a line: Initial rate of complex formation with20 uM compound. The format is ADME, Oryctolagus cuniculus. To be noted: rabbit, 20 µM.
Data set [8] addresses T1, Cytochrome P450 2C19. The experiment in a line: (§5) Initial rate of complex formation with 30 uM compound. The format is ADME, Oryctolagus cuniculus. To be noted: rabbit.
Data set [9] addresses T1, Cytochrome P450 2C19. Put plainly: Initial rate of complex formation with 15 uM compound. The format is ADME, Oryctolagus cuniculus. To be noted: rabbit.
The target of data set [10] is T1, Cytochrome P450 2C19. Described as §5. Particulars: rabbit. In kind it is ADME, Oryctolagus cuniculus. The source holds these as a separate data set.
Data set [11] concerns the target T1, Cytochrome P450 2C19. The experiment in a line: Initial rate of complex formation with 5 uM compound. The format is ADME, Oryctolagus cuniculus. Particulars: rabbit.
Data set [12] deals with T1, Cytochrome P450 2C19. Put plainly: Extent of complex formation without compound. To be noted: rabbit. The format is ADME, Oryctolagus cuniculus. In outline: as §3
Data set [13] deals with T1, Cytochrome P450 2C19. The data set is described as §4. The format is ADME, Oryctolagus cuniculus. Particulars: rabbit. This is another data set of the same source.
Data set [14] addresses T1, Cytochrome P450 2C19. Described as §1. The format is ADME, Oryctolagus cuniculus. Particulars: rabbit. This is another data set of the same source.
Data set [15] has as its target T1, Cytochrome P450 2C19. The description is as §2. In kind it is ADME, Oryctolagus cuniculus. Particulars: rabbit. This is another data set of the same source.
Data set [16] deals with T1, Cytochrome P450 2C19. The data set is described as §1. In kind it is ADME, Oryctolagus cuniculus. To be noted: rabbit. The source holds these as a separate data set.
In data set [17] the target is T1, Cytochrome P450 2C19. The description is as §5. In kind it is ADME, Oryctolagus cuniculus. Particulars: rabbit. This is another data set of the same source.
Data set [18] addresses T1, Cytochrome P450 2C19. The description is as §1. The format is ADME, Oryctolagus cuniculus. To be noted: rabbit. The source holds these as a separate data set.
Data set [19] addresses T1, Cytochrome P450 2C19. The experiment in a line: Extent of complex formation with 15 uM compound. In kind it is ADME, Oryctolagus cuniculus. To be noted: rabbit.
For data set [20], the target named is T1, Cytochrome P450 2C19. Described as §2. In kind it is ADME, Oryctolagus cuniculus. To be noted: rabbit. This is another data set of the same source.
The target of data set [21] is T1, Cytochrome P450 2C19. The experiment in a line: Percent inhibition of formation of metabolic intermediate complex between Cytochrome P450 and compound 1a (30 uM) initially, on pre-incubation with compound concentration of 5 uM. The format is ADME, Oryctolagus cuniculus. To be noted: rabbit, probe compound 1a (30 uM). In outline: as §3
Data set [22] addresses T1, Cytochrome P450 2C19. The description is as §2. In kind it is ADME, Oryctolagus cuniculus. Particulars: rabbit. This is another data set of the same source.
For data set [23], the target named is T1, Cytochrome P450 2C19. The description is as §5. The format is ADME, Oryctolagus cuniculus. To be noted: rabbit. The source holds these as a separate data set.
Data set [24] is described as follows: Lag time between the addition of compound (30 uM) and the first appearance of chromophore. The format is ADME. In outline:
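Rabbit liver microsomes at 2 mg protein/mL with 0.1 mM EDTA, 37 °C, substrate 30 μM. Complex formation started with 0.4 mM NADPH and followed by dual-wavelength absorbance, 457 vs 500 nm. Initial rate is the initial slope, ΔA×10^4 per nmol P-450 per min. Extent is the plateau absorbance. Lag is the time from NADPH addition to first 457-nm chromophore. Triplicate or single runs.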

Where “and” joins values, the source holds several entries; their conditions need not be identical. Identical values can stand only once.

For orientation: inhibition means the share of the control response that was lost under treatment.

T1 sequence (P33261 whole entry): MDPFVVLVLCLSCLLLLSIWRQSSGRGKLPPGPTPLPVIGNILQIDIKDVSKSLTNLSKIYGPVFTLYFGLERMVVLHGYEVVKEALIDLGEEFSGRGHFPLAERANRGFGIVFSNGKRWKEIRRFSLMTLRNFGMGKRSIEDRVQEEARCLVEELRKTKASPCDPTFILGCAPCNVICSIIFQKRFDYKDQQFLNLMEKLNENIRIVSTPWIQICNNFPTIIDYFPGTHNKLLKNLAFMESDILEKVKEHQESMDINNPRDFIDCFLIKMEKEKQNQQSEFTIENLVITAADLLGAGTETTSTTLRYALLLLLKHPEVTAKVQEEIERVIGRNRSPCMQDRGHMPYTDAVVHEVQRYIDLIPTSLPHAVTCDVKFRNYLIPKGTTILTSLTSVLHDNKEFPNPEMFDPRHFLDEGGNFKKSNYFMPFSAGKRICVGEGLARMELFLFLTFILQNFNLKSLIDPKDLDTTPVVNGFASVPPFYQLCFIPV

In the case of `COc1cc(C[C@@H](C)NO)c(OC)cc1C.COc1cc(C[C@H](C)NO)c(OC)cc1C`, the Complex_formation at Cytochrome P450 2C19 [1] was 108 deltaA.10^4nmol-1; at Cytochrome P450 2C19 [2] it was 27 deltaA.10^4nmol-1; at Cytochrome P450 2C19 [5], 39 deltaA.10^4nmol-1; on Cytochrome P450 2C19 [12], 76 deltaA.10^4nmol-1 and 95 deltaA.10^4nmol-1; on Cytochrome P450 2C19 [13], 43 deltaA.10^4nmol-1 and 85 deltaA.10^4nmol-1; at Cytochrome P450 2C19 [14], 109 deltaA.10^4nmol-1. Also, the Complex_formation was 30 deltaA.10^4nmol-1 at Cytochrome P450 2C19 [15]; 85 deltaA.10^4nmol-1 on Cytochrome P450 2C19 [16]; 90 deltaA.10^4nmol-1 at Cytochrome P450 2C19 [18]; 97 deltaA.10^4nmol-1 at Cytochrome P450 2C19 [19]; 139 deltaA.10^4nmol-1 and 135 deltaA.10^4nmol-1 on Cytochrome P450 2C19 [20]; 51 deltaA.10^4nmol-1 on Cytochrome P450 2C19 [22]. Moreover, the Initial_rate on Cytochrome P450 2C19 [3] is 89 deltaA.10^4nmol-1.min-1; at Cytochrome P450 2C19 [6] it was 46 deltaA.10^4nmol-1.min-1 and 124 deltaA.10^4nmol-1.min-1; at Cytochrome P450 2C19 [7], 87 deltaA.10^4nmol-1.min-1; at Cytochrome P450 2C19 [8] it was 12.4 deltaA.10^4nmol-1.min-1; at Cytochrome P450 2C19 [9], 131 deltaA.10^4nmol-1.min-1; at Cytochrome P450 2C19 [10], 177 deltaA.10^4nmol-1.min-1 and 176 deltaA.10^4nmol-1.min-1. Also, the Initial_rate at Cytochrome P450 2C19 [11] is listed as 52 deltaA.10^4nmol-1.min-1; on Cytochrome P450 2C19 [17], 5.5 deltaA.10^4nmol-1.min-1; on Cytochrome P450 2C19 [23], 5 deltaA.10^4nmol-1.min-1. In addition, on Cytochrome P450 2C19 [4], the inhibition at 0 uM is 30%. Moreover, on Cytochrome P450 2C19 [21], the inhibition at 5 µM is 80%. The same molecule returned a Lag time in data set [24] of 0 s.

The record behind these values is ChEMBL document CHEMBL1121797, “Studies on chiral interactions of 1-(2,5-dimethoxy-4-methylphenyl)-2-aminopropane and the corresponding N-hydroxy metabolites with cytochrome P-450” (J Med Chem, 1981).
